From publication PMC12709667 (Journal of Clinical Pharmacology, 2025)
Where “and” joins values, the source holds several entries; their conditions need not be identical. Equal values may be shown once.

Experiments:
Human [14C] ADME study = format: in vivo
UGT1A1 [1] = molecular target: T1, UGT1A1 (Homo sapiens, UniProt P22309); test: Phase 2 enzyme substrate assessment; format: in vitro ADME
T1 sequence (P22309 26-533): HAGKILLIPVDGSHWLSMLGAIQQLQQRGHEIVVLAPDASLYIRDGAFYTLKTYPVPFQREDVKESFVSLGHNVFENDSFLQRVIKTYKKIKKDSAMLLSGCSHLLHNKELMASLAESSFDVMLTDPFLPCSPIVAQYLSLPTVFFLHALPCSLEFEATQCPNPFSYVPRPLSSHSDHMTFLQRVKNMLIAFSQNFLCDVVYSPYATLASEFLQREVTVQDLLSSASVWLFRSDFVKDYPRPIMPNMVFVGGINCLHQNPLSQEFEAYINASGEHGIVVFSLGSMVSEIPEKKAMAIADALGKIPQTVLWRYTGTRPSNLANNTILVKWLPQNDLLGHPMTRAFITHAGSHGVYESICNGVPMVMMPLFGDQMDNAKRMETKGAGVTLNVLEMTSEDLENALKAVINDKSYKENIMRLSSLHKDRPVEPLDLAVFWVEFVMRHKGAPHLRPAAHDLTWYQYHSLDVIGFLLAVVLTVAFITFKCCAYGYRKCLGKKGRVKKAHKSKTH

[2] = [14C] metabolism and excretion study in cynomolgus monkeys; format: in vivo, cynomolgus monkey; settings: for whole blood‐to‐plasma ratio of total radioactivity: based on AUC0‐last; for recovery of radioactivity: by 168 h postdose
Outline: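 Male and female cynomolgus monkeys received one oral-gavage dose of 80 mg/kg (2 MBq/kg) [14C]-labelled test compound. Blood, urine and faeces were collected at set times up to 168 h for total radioactivity. Metabolites were profiled by high-resolution LC-MS with online fraction collection and offline counting. The blood:plasma ratio was based on AUC0-last.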

CYP3A4 = CYP3A4 (Homo sapiens, UniProt P08684); test: biochemical; format: in vitro ADME
[3] = Quantitative whole-body autoradiography tissue distribution in mice; format: in vivo, mouse; settings: for association of radioactivity with melanin: pigmented mice
Outline: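 Quantitative whole-body autoradiography after dosing with [14C]-labelled test compound, in non-pigmented (albino) and partially pigmented C57 mice. Frozen carcasses were sectioned and imaged at timepoints from 1 h to 168 h postdose to measure tissue radioactivity. Melanin-containing tissues (skin, uveal tract) were included.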

CYP2C19 [4] = molecular target: T2, CYP2C19 (Homo sapiens, UniProt P33261); test: Cytochrome P450 inhibition; format: in vitro ADME
CYP2C19 [5] = molecular target: T2, CYP2C19; test: DDI victim study with fluvoxamine; format: in vivo; settings: with strong CYP2C19 inhibitor fluvoxamine
CYP2B6 = molecular target: T3, CYP2B6 (Homo sapiens, UniProt P20813); format: in vitro ADME
T3 sequence (P20813 1-491): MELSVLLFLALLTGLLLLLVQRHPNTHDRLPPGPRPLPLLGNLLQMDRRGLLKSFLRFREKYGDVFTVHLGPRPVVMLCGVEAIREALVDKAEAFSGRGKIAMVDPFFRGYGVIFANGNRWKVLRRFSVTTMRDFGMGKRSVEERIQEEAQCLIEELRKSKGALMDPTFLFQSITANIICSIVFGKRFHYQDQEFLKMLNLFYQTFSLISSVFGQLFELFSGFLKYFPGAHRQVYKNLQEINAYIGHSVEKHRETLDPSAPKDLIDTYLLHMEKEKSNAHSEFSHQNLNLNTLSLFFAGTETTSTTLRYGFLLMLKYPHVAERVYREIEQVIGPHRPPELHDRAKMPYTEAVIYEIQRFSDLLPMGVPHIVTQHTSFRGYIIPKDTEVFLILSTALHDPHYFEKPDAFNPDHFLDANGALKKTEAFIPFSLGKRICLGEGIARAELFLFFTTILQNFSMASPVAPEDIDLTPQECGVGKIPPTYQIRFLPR

[6] = First-in-human study, single ascending dose; format: in vivo
DDI perpetrator study = format: in vivo; settings: human, plasma, oral, 400 mg
CYP1A2 = format: in vitro ADME, human; settings: up to 10 µM, three donors
[7] = In vitro blood/plasma partitioning; format: in vitro ADME; settings: rat, whole blood
Outline: (§1)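 Test compound was added to rat, monkey or human whole blood and incubated, then centrifuged to obtain plasma. The plasma concentration was measured by LC-MS. It was compared with the concentration in directly spiked plasma of the same species.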

UGT1A1 [8] = molecular target: T1, UGT1A1; test: DDI perpetrator study: dolutegravir probe; format: in vivo; settings: miricorilant 400 mg once daily as perpetrator
[9] = In vitro blood/plasma partitioning; format: in vitro ADME; settings: human, whole blood
Outline: as §1

MDR1/P-gp = MDR1/P-gp (Homo sapiens, UniProt P08183); test: Transporter substrate assessment; format: in vitro ADME
UGT1A1 [10] = molecular target: T1, UGT1A1; test: Phase 2 enzyme inhibition; format: in vitro ADME
fatty liver disease = settings: cited from earlier work
[11] = In vitro blood/plasma partitioning; format: in vitro ADME; settings: monkey, whole blood
Outline: as §1

Chain of CYP3A4 (P08684 whole entry): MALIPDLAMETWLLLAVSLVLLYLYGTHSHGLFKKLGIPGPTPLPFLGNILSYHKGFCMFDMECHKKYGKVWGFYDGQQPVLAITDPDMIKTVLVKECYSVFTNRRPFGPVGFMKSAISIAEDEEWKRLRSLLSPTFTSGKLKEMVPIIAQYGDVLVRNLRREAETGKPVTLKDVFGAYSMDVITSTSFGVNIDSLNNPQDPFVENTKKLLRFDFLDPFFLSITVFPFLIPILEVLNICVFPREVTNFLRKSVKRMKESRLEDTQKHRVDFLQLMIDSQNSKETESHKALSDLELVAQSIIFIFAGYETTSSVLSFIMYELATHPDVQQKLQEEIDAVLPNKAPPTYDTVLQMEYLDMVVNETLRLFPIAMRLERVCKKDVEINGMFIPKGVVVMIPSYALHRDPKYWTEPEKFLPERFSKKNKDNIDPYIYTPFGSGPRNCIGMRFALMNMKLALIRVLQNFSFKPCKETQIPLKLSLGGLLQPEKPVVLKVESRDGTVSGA
T2 sequence (P33261 whole entry): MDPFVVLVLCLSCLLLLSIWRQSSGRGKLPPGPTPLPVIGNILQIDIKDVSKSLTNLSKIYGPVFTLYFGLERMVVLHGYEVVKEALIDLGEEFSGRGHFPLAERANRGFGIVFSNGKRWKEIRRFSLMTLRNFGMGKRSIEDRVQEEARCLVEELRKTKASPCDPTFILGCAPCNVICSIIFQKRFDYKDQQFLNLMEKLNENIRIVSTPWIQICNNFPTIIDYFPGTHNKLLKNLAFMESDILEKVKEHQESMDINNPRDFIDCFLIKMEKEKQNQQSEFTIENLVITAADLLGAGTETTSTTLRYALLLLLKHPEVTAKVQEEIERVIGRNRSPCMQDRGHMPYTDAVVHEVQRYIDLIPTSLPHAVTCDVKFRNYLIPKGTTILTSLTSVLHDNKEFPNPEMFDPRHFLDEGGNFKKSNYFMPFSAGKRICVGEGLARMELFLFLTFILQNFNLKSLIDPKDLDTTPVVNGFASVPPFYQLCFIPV
Chain of MDR1/P-gp (P08183 whole entry): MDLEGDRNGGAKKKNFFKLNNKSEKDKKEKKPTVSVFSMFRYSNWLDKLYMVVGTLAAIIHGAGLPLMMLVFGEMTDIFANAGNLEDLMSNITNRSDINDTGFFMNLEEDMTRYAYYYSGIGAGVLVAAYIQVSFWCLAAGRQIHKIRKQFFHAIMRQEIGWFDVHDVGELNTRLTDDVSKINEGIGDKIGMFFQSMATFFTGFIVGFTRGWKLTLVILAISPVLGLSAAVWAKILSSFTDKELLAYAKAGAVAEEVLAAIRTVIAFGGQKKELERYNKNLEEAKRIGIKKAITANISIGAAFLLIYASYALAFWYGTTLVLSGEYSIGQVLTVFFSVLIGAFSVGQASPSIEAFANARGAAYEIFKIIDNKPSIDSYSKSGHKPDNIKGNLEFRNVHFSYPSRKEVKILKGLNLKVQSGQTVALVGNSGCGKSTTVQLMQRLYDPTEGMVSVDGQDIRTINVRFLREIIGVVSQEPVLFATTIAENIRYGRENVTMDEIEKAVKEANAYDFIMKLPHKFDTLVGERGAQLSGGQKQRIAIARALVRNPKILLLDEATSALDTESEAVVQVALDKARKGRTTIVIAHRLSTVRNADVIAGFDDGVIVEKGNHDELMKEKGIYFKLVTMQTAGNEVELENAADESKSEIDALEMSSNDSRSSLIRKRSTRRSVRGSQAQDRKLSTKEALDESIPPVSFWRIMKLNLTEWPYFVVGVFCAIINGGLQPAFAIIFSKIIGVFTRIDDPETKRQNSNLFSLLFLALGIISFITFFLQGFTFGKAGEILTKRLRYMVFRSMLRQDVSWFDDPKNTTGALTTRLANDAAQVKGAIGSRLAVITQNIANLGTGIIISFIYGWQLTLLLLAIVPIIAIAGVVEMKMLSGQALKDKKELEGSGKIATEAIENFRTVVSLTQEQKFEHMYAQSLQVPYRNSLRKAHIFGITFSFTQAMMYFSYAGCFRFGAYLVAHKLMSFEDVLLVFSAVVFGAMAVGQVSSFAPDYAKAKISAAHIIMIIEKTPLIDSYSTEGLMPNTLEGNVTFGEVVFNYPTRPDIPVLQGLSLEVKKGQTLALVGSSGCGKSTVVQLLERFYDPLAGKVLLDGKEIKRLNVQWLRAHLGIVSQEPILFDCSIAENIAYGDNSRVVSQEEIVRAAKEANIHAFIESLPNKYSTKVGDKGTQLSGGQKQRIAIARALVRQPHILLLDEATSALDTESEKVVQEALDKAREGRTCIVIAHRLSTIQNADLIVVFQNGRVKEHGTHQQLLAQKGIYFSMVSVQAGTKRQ

O=c1[nH]c(=O)c(Cc2cccc(C(F)(F)F)c2)c([C@H]2CC[C@H](c3ccccc3)CC2)[nH]1 [miricorilant]
administered radioactivity recovered in excreta (Human [14C] ADME study; 240‐h sampling period, mean ± SD): 93.68 ± 1.63% | administered dose recovered in urine (Human [14C] ADME study; human, 150 mg oral solution): 4.56% | total radioactivity recovered in feces (Human [14C] ADME study; human, 150 mg oral solution): 89.12% and 89.12 ± 1.16% | Cmax (Human [14C] ADME study; male, human, plasma, po, 150 mg): 343 ng/mL | administered radioactivity eliminated (Human [14C] ADME study; within the first 48 h post dose): 19.28 ± 9.01% | Substrate of UGT1A1 (UGT1A1 [1]): not a substrate | elimination in urine ([2]; female monkeys): 0.74 ± 0.11% | fecal elimination ([2]; female monkeys): 78.51 ± 8.77% | time at which plasma radioactivity was below the limit of detection ([2]; female monkeys): 96 h | whole blood‐to‐plasma ratio of total radioactivity ([2]; female monkeys): 0.66 | recovery of radioactivity ([2]; female monkeys): 88.08 ± 4.03% | elimination in urine ([2]; male monkeys): 0.96 ± 0.08% | fecal elimination ([2]; male monkeys): 72.2 ± 11.20% | time at which plasma radioactivity was below the limit of detection ([2]; male monkeys): 144 h | whole blood‐to‐plasma ratio of total radioactivity ([2]; male monkeys): 0.75 | recovery of radioactivity ([2]; male monkeys): 80.88 ± 11.60% | IC50 (CYP3A4): 3.4 µM | time dependence of CYP3A4 inhibition (CYP3A4): not time dependent | radioactivity in the lens of the eye ([3]; albino mice): not present at quantifiable levels | radioactivity in the brain and spinal cord ([3]; albino mice, 4 and 8 h): low levels | time of peak tissue concentration of radioactivity ([3]; albino mice, majority of tissues (pancreas, liver, gall bladder etc.)): 4 h | radioactivity in the liver ([3]; mice): high concentrations | association of radioactivity with melanin [3]: no long‐term association | association of radioactivity with melanin ([3]; listed as [^14C]‐miricorilant): no affinity | inhibition of CYP2C19 (CYP2C19 [4]): No inhibition | clinical sensitivity as substrate of CYP2C19 (CYP2C19 [5]): moderately sensitive substrate | inhibition of CYP2B6 (CYP2B6): No inhibition | increase in AUC0‐last, fed versus fasted ([6]; 900 mg SDD suspension): approximately 3.34 fold | increase in Cmax, fed versus fasted ([6]; 900 mg SDD suspension): approximately 2.45 fold | increase in AUC on administration with food ([6]; Discussion, dose and formulation not stated): 2.3 fold | half-life ([6]; human, plasma, oral, half‐life, single doses, healthy subjects): ~1200 min | AUC (DDI perpetrator study): 11400 ng·h/mL | Cmax at 10 study day (DDI perpetrator study): 895 ng/mL | Tmax at 10 study day (DDI perpetrator study): 4 h | half-life at 10 study day (DDI perpetrator study): 735 min | induction of CYP1A2 (CYP1A2): no induction | blood plasma ratio [7]: 0.84 | clinical inhibition of UGT1A1 (UGT1A1 [8]): does not inhibit | blood plasma ratio [9]: 1.14 | Substrate of MDR1/P-gp (MDR1/P-gp): not a substrate | IC50 (UGT1A1 [10]): 1400 nM | efficacy in mouse models of fatty liver disease (fatty liver disease): shown efficacy | blood plasma ratio [11]: 0.83
